This is an account of results in ChEMBL document CHEMBL1132979, “5-HT reuptake inhibitors with 5-HT(1B/1D) antagonistic activity: a new approach toward efficient antidepressants” (J Med Chem, 2000).

The target of test [1] is T1, 5-hydroxytryptamine receptor 1A (Rattus norvegicus, UniProt P19327).
T1 sequence (P19327 whole entry): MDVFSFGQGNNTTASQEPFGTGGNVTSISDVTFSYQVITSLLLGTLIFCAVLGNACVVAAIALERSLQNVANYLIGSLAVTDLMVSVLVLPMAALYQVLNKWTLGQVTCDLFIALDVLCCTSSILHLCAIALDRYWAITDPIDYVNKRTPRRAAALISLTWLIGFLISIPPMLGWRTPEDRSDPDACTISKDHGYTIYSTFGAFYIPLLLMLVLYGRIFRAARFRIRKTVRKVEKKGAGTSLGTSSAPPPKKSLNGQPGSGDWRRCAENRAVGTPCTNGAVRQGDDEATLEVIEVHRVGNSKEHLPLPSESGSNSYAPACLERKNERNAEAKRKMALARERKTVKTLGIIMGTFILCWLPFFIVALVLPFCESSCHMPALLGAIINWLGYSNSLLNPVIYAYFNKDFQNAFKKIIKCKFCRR
The test is described as follows: Binding affinity towards 5-hydroxytryptamine 1A receptor in rat hippocampus using [3H]8-OH-DPAT as radio-ligand.

For test [2], the target named is 5-hydroxytryptamine receptor 1B (Rattus norvegicus, UniProt P28564). Kind of test: Binding affinity towards 5-hydroxytryptamine 1B receptor in rat frontal cortex using [125I]iodocyanopindolol as radio-ligand. Format: tissue-based.
5-hydroxytryptamine receptor 1B, sequence (P28564 whole entry): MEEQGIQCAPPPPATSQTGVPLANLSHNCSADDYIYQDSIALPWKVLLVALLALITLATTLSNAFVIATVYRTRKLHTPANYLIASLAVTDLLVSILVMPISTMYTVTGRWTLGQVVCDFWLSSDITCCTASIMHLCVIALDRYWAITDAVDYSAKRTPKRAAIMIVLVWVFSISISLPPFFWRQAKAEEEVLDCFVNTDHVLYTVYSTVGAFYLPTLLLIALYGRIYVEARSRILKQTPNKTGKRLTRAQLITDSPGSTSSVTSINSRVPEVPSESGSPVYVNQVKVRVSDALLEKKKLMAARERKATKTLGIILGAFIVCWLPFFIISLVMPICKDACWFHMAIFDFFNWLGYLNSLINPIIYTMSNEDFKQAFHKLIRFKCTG
The species named for the next test is Rattus norvegicus. Kind of test: [3H]5-HT reuptake inhibition in Rat brain synaptosomes. Format: functional.
The species entered for the next test is Oryctolagus cuniculus. Kind of test: Inhibition of the contractile responses elicited by sumatriptan in rabbit saphenous vein (RSV). Format: functional. The note with it: read-out: pA2 (converted). Put shortly:
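Isolated rabbit saphenous vein segments held in organ baths. Each segment received two sumatriptan concentration-response curves, the second after 60 min incubation with antagonist or control vehicle. Apparent pA2 was calculated from a single antagonist concentration in at least 3 preparations.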

The species entered for another test is Cavia porcellus. The test is described as follows: Sumatriptan induced inhibition of potassium evoked [3H]5-HT release from guinea pig cortex slices. Format: functional. The method in brief: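 Cortex slices from male Dunkin-Hartley guinea pigs were loaded with [3H]5-HT for 30 min, then given potassium stimulation. Sumatriptan 3 µM alone (control), or with test compound at 30 nM, 300 nM or 3 µM, was superfused before and during S2. Basal-subtracted S2/S1 ratio is expressed as % of the sumatriptan-only ratio. Mean (±SEM) of 3-4 determinations.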

As for `COc1ccc(NC(=O)NCCc2c[nH]c3ccc(O)cc23)cc1N1CCN(C)CC1`, the figures for the 50% inhibitory concentration (IC50) (in test [1]; in test [2]; in the test filed under Rattus norvegicus) were 57 nM, 467 nM and 314 nM, respectively.
Turning to `NC(=O)c1ccc2[nH]cc(C3CCNCC3)c2c1`, the IC50 – broadly, the concentration that inhibits the measured activity by half – in the test listed under Rattus norvegicus is above 100 nM.
Still for that read-out and setting: with `NCCN1CCC(c2c[nH]c3cc(F)ccc23)CC1` the figure was 11 nM.
In the test filed under Rattus norvegicus, `Fc1ccc2[nH]cc(CCCCN3CCNCC3)c2c1` gave a concentration for half-maximal inhibition (IC50) of 0.15 nM.
On to `COc1ccc(NC(=O)N2CCc3[nH]c4ccc(F)cc4c3C2)cc1N1CCN(C)CC1`, for which the IC50 in test [1] is above 800 nM; in test [2], 567 nM; in the test listed under Rattus norvegicus, 469 nM.
For `COc1ccc(NC(=O)N2CCN(CCCCc3c[nH]c4ccc(F)cc34)CC2)cc1N1CCN(C)CC1`, in the test filed under Oryctolagus cuniculus, the Kb is 20 nM. This compound also yielded a Release in the test filed under Cavia porcellus of 120%. The IC50 was 50 nM in test [1], 77 nM in test [2] and 0.7 nM in the test listed under Rattus norvegicus.
With `COc1ccc(NC(=O)N2CCC(c3c[nH]c4ccccc34)CC2)cc1N1CCN(C)CC1`, the Kb in the test filed under Oryctolagus cuniculus is 20 nM. In the test listed under Cavia porcellus, this compound showed a Release of 127%. Further, the IC50 in test [1] came to 400 nM; in test [2], 50 nM; in the test filed under Rattus norvegicus, 200 nM.
As for `CN1CCC2(CC1)COc1ccc(NC(=O)NCCN3CCC(c4c[nH]c5cc(F)ccc45)CC3)cc12`, the values for the half-inhibitory concentration (IC50) (in test [1]; in test [2]; in the test filed under Rattus norvegicus) were 700 nM, 300 nM and 2.2 nM, respectively.
Take `Cc1nc(-c2ccc(-c3ccc(C(=O)Nc4ccc5c(c4)C4(CCN(C)CC4)CO5)cc3)c(C)c2)no1`: the Release in the test filed under Cavia porcellus is listed as 134%. Besides, the concentration for half-maximal inhibition (IC50) in test [2] was 2.1 nM; in the test filed under Rattus norvegicus, above 1000 nM.
`Fc1ccc2[nH]c3c(c2c1)CNCC3`: the half-maximal inhibitory concentration (IC50) in the test listed under Rattus norvegicus is above 100 nM.
Turning to `COc1ccc(NC(=O)N2CCC(c3c[nH]c4cccc(F)c34)CC2)cc1N1CCN(C)CC1`, the Kb in the test filed under Oryctolagus cuniculus is 2 nM. This compound registered a Release in the test filed under Cavia porcellus of 145%. Moreover, the values for the IC50 (in test [1]; in test [2]; in the test listed under Rattus norvegicus) were 300 nM, 50 nM and 65 nM, respectively.
With `COc1ccc(NC(=O)NCCN2CCC(c3c[nH]c4cc(F)ccc34)CC2)cc1N1CCN(C)CC1`, the IC50 was found to be 160 nM in test [1], 223 nM in test [2] and 1.9 nM in the test listed under Rattus norvegicus.
Take `c1ccc2c(C3CCNCC3)c[nH]c2c1`: it took 60 nM to reach half-maximal inhibition in the test filed under Rattus norvegicus (IC50).
Regarding `COc1ccc(NC(=O)NCCc2c[nH]c3ccc(F)cc23)cc1N1CCN(C)CC1`, the Kb in the test filed under Oryctolagus cuniculus was 20 nM. Also, in the test listed under Cavia porcellus, the Release turned out to be 134%. The IC50 in test [1] worked out at 27 nM; in test [2], 63 nM; in the test listed under Rattus norvegicus, 387 nM.
For `COc1ccc(NC(=O)N2CCC(c3c[nH]c4ccc(F)cc34)CC2)cc1N1CCN(C)CC1`, the Kb in the test filed under Oryctolagus cuniculus is 15.8 nM. This compound displayed a Release in the test listed under Cavia porcellus of 151%. The figures for the IC50 (in test [1]; in test [2]; in the test listed under Rattus norvegicus) were 367 nM, 85 nM and 21 nM, respectively.
The compound `COc1ccc(N)cc1N1CCN(C)CC1` registered an IC50 in the test filed under Rattus norvegicus above 1000 nM.
In the case of `COc1ccc(NC(=O)N2CCC(c3c[nH]c4ccc(C(N)=O)cc34)CC2)cc1N1CCN(C)CC1`, the Kb in the test filed under Oryctolagus cuniculus was 15.8 nM. In the test filed under Cavia porcellus, this compound yielded a Release of 217%. For the same compound, the IC50 in test [1] was 17 nM; in test [2], 113 nM; in the test listed under Rattus norvegicus, 472 nM.
Regarding `CN1CCC2(CC1)COc1ccc(N)cc12`, in the test listed under Rattus norvegicus, the half-maximal inhibitory concentration (IC50) is above 1000 nM.
`NCCc1c[nH]c2ccc(F)cc12` registered a half-maximal inhibitory concentration (IC50) in the test listed under Rattus norvegicus of 130 nM.
In the test filed under Rattus norvegicus, `Fc1ccc2[nH]cc(C3CCNCC3)c2c1` had an IC50 of 55 nM.
In the test filed under Rattus norvegicus, `Fc1ccc2[nH]cc(C3CCNC3)c2c1` (stereo not drawn) registered a half-inhibitory concentration (IC50) of 45 nM.
As to `CN1CCC2(CC1)COc1ccc(NC(=O)N3CCC(c4c[nH]c5ccc(F)cc45)CC3)cc12`, the Kb in the test filed under Oryctolagus cuniculus was 50.1 nM. The Release in the test filed under Cavia porcellus came out at 125%. Besides, the IC50 was above 200 nM in test [1], 23 nM in test [2] and 0.2 nM in the test listed under Rattus norvegicus.
Compound `COc1ccc(N)cc1OCCN(C)C` returned an IC50 in the test filed under Rattus norvegicus above 1000 nM.
Turning to `Fc1cccc2[nH]cc(C3CCNCC3)c12`, 60 nM corresponded to half-maximal inhibition in the test filed under Rattus norvegicus (IC50).
For the compound `COc1ccc(NC(=O)N2CCC(c3c[nH]c4cc(F)ccc34)CC2)cc1N1CCN(C)CC1`, the Kb in the test listed under Oryctolagus cuniculus is 25.1 nM. The compound further displayed a Release in the test filed under Cavia porcellus of 169%. The 50% inhibitory concentration (IC50) in test [1] was 667 nM; in test [2] it was 80 nM; in the test listed under Rattus norvegicus, 49 nM.
`COc1ccc(NC(=O)NCCN2CCC(c3c[nH]c4cc(F)ccc34)CC2)cc1OCCN(C)C`: the IC50 in test [1] was determined as 233 nM; in test [2] it was 133 nM; in the test listed under Rattus norvegicus, 1.2 nM.
Consider `COc1ccc(NC(=O)N2CCC(c3c[nH]c4ccc(F)cc34)C2)cc1N1CCN(C)CC1` (stereo not drawn), for which the figures for the IC50 (in test [1]; in test [2]; in the test filed under Rattus norvegicus) were 100 nM, 233 nM and 106 nM, respectively.
For the compound `COc1ccc(NC(=O)N2CCC(CCc3c[nH]c4ccccc34)CC2)cc1N1CCN(C)CC1`, in the test filed under Oryctolagus cuniculus, the Kb is 20 nM. Besides, in the test filed under Cavia porcellus, the Release stood at 121%. The IC50 in test [1] was above 300 nM; in test [2], 120 nM; in the test filed under Rattus norvegicus, 10 nM.
As to `Fc1ccc2c(C3CCNCC3)c[nH]c2c1`, inhibition in the test listed under Rattus norvegicus was half-maximal at 20 nM (IC50).
For the compound `COc1ccc(NC(=O)N2CCC(c3c[nH]c4ccc(F)cc34)CC2)cc1OCCN(C)C`, the IC50 is above 500 nM in test [1], 633 nM in test [2] and 4 nM in the test listed under Rattus norvegicus.
With `N#Cc1ccc2[nH]cc(C3CCNCC3)c2c1`, in the test listed under Rattus norvegicus, the IC50 stood at 58 nM.
In the case of `COc1ccc(NC(=O)N2CCC(c3c[nH]c4ccc(C#N)cc34)CC2)cc1N1CCN(C)CC1`, in the test filed under Oryctolagus cuniculus, the Kb is 10 nM. The compound further returned a Release in the test filed under Cavia porcellus of 167%. The 50% inhibitory concentration (IC50) in test [1] stood at 233 nM; in test [2], 267 nM; in the test filed under Rattus norvegicus, 1.9 nM.
Take `COc1ccc(NC(=O)c2ccc(-c3ccc(-c4noc(C)n4)cc3C)cc2)cc1N1CCN(C)CC1` [GR-127935]: the Kb in the test filed under Oryctolagus cuniculus was 0.398 nM. The compound also gave a Release in the test filed under Cavia porcellus of 114%. The IC50 in test [1] turned out to be 360 nM; in the test listed under Rattus norvegicus, 1000 nM.
Compound `c1ccc2c(CCC3CCNCC3)c[nH]c2c1` [INDALPINE] had a 50% inhibitory concentration (IC50) in the test listed under Rattus norvegicus of 1 nM.
